RGS4 act – potentiators or activators of RGS4; AID 463111; 310,000 compounds, 0.92% hits; HEK293 M3R/inducible RGS4, carbachol calcium flux Fluo4; hits give low values; B-score at 10 µM;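 active = B-score of the integrated calcium signal more than 4 SD below the library mean, with starting fluorescence not abnormally high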;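 note: negative B-score means reduced calcium response which marks RGS4 activation or potentiation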
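Assay system: HEK293 FlpIn-TREx cells, stable M3R, doxycycline-inducible RGS4 / Probe or stimulus: carbachol, ECmax concentration / Times: overnight RGS4 induction, 30 min dye load 37 °C, 20 min compound RT / Signal: kinetic calcium fluorescence imaging with Fluo4-AM dye, 2 µM / Measure: Agonist-evoked peak-minus-minimum fluorescence over baseline, integrated ratio, B score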
RGS4 block – inhibitors of human RGS4; 310,000 compounds, 0.45% hits; AID 463165; HEK293 M3R/RGS4 inducible, Fluo-4 calcium flux; hits give high values; triggered by carbachol at its EC20; B-score at 10 µM;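 active = B-score, a plate-corrected calcium signal, over three deviations above library mean, with baseline fluorescence within five deviations of library mean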;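 note: RGS4 expression induced by doxycycline in cells with stable M3 receptor; B-score is computed from the integrated fluorescence ratio over baseline after carbachol; higher B-score means a larger calcium signal and so more RGS4 inhibition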
Target sequence (P49798 whole entry, looked up): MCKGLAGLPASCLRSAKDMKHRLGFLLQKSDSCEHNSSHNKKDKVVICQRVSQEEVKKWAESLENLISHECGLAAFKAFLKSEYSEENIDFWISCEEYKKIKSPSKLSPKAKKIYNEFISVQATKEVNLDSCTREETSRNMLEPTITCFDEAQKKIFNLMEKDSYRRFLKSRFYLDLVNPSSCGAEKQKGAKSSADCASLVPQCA
MrgX1 antagonist – blocks BAM8-22 activation of human MrgX1 receptor; Q96LB2; MRGX1-HEK293 calcium flux, Fluo-4, BAM8-22 antagonism; hits give low values; B-score at 10 µM; 310,000 compounds, 1.3% hits;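 active = calcium-response B-score plate-corrected more than 3 library SD below zero, starting fluorescence within 5 deviations, no agonist response on first addition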;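 note: peak minus trough fluorescence over baseline after final BAM8-22 challenge near maximal dose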
Target sequence (Q96LB2 whole entry, looked up): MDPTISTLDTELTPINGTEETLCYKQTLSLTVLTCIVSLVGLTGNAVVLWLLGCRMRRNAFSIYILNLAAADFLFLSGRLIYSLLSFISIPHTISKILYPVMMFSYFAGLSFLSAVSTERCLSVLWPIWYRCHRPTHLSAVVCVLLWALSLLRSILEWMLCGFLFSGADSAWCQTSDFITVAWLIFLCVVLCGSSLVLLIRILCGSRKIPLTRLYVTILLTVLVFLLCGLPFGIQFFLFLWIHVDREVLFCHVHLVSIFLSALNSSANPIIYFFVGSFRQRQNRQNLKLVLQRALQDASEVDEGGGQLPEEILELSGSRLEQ
MrgX1 PAM – allosterically activates human MrgX1 receptor signaling | Q96LB2 | B-score at 10 µM | 310,000 compounds, 0.63% hits | AID 588675 | MrgX1-HEK293, Fluo-4 calcium flux, FDSS; hits give high values;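 active = plate-corrected calcium response at least 3 library SD above typical, normal starting fluorescence, not activating the receptor alone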;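 note: compound read alongside a low EC10 to EC30 dose of BAM8-22 agonist; peak minus trough fluorescence over baseline measured at the second addition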
MrgX1 agonist – agonists of human MrgX1 receptor | AID 588627 | Q96LB2 | MrgX1-HEK293 cells, Fluo-4 calcium fluorescence, agonist mode; hits give high values | B-score at 10 µM | 310,000 compounds, 0.44% hits;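 active = calcium response B-score plate-corrected fluorescence ratio at least 3 library SD, with starting fluorescence B-score inside 5 SD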
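times = overnight plating, then 30 min 37 °C plus 30 min room-temperature dye loading | assay system = stable human MrgX1 HEK293 cell line | input = fifteen thousand cells per well | signal = kinetic calcium dye fluorescence, Fluo-4 NW | dosing = compound delivered in addition one of three | read-out = B-scored fluorescence response ratio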
RGS4 inh valid – validation of RGS4 inhibitors | shares compounds with RGS4 block | HEK293 M3R/RGS4, carbachol calcium Fluo-4 fluorescence; carbachol added at its EC20; 0 = buffer wells, 100 = carbachol control | calcium response, % at 10 µM | 1,700 compounds, 65% hits | AID 492999;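 active = duplicate-averaged calcium response above the buffer-only control mean plus 5 SD of those controls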;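 note: integrated fluorescence ratio F max minus min over baseline F0; higher response in RGS4-induced cells means RGS4 inhibition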
RGS4 uninduced – checks RGS4 inhibitor effects in non-induced HEK293 M3R cells; shares compounds with RGS4 block; carbachol calcium Fluo-4; submaximal (EC20) carbachol stimulus; buffer wells 0%, carbachol control wells 100%; activity (percent), % at 10 µM; 1,900 compounds, 20% hits; call rule not given here;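 note: RGS4 induction absent so cells express M3R without RGS4; higher means more calcium signal and flags a non-specific hit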
M3R basal Ca ctr – signal in non-induced cells without carbachol, RGS4 inhibitor counter-screen. shares compounds with RGS4 block. HEK293 M3R/RGS4 non-induced, Fluo-4 calcium, no carbachol; normalised: buffer wells 0%, carbachol wells 100%. calcium response (agonist-mode artifact), % at 10 µM. 1,900 compounds, 22% hits. AID 493001;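 active = duplicate-averaged calcium rise in uninduced cells above buffer wells' mean plus 5 SD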
Numbers without * were called inactive; i = inactive; / = no result shown. In the library only some 3.5% were active in any assay of this set; here they are far more common.

SMILES	RGS4 act	RGS4 block	MrgX1 antagonist	MrgX1 PAM	MrgX1 agonist	RGS4 inh valid	RGS4 uninduced	M3R basal Ca ctr
CC(C)Cn1c(=O)c(C(=O)Nc2cnccn2)c(O)c2ccccc21	i	i	i	i	i	/	/	/
COc1ccc(Cl)cc1NC(=O)c1cc(-c2ccc(C)cc2O)n[nH]1	i	i	i	i	i	/	i	i
COc1ccc(NC(=O)c2c(NC(=O)CCC(=O)O)sc3c2CCCCC3)cc1	i	i	i	i	i	i	i	i
CN(C)CCC(=O)C(Cc1ccccc1)c1ccccc1 (centres undefined)	i	i	i	i	i	/	/	/
O=C(O)c1cc2c(N3CCC(Cc4ccccc4)CC3)ncnc2s1	i	16.6*	i	i	i	57.5%*	50.5%*	i
O=[N+]([O-])c1cccc(N/N=C/c2cc([N+](=O)[O-])ccc2O)c1	i	i	i	i	i	/	/	/
O=[N+]([O-])c1cc(Cl)cc(/C=N/NC(=S)Nc2ccc(S(=O)(=O)N3CCOCC3)cc2)c1O	i	i	i	i	i	i	i	i
O=C(CN1C2CCCC1CC(NC(=O)C1CCCCC1)C2)Nc1ccccc1 (centres undefined)	i	i	i	i	i	/	/	/
COc1ccc(C(C(=O)NC2CCCCC2)N(C(=O)Cc2c[nH]c3ccccc23)c2ccccc2C)cc1OC (centres undefined)	i	i	i	i	i	i	i	i
Cc1nn(Cc2ccccc2Cl)c2sc(C(=O)Nc3nccs3)cc12	i	i	i	i	i	/	/	/
COc1ccccc1CNC(=O)Cn1cccc1C(=O)c1ccccc1	i	i	i	i	i	/	/	/
CCn1cc(C(=O)N[C@H](C(=O)NCCN2CCOCC2)C(C)C)c(=O)c2cc3c(cc21)OCO3	i	i	i	i	i	/	/	/
Cc1ccc(S(=O)(=O)N2CCOCC2)cc1NC(=O)COC(=O)Cn1c(C)csc1=O	i	i	i	i	i	/	/	/
Cc1ccc(C(=O)/C=C/C(=O)c2ccc(C)cc2)cc1	i	i	i	i	i	/	i	i
COc1ccc(Cc2nnc(SCC(=O)Nc3ccccc3C)n(N)c2=O)cc1	i	i	i	i	i	/	/	/
Cc1ccc(OCCC(=O)O)cc1	i	i	i	i	i	/	/	/
O=C(N/C(=C/c1cccc(Br)c1)c1nc(=S)[nH][nH]1)c1ccccc1	i	7.21*	i	i	i	45.0%*	i	96.5%*
COc1ccccc1Nc1nc(N)nc(CN2CCN(c3ccccc3)CC2)n1	i	i	i	i	i	/	/	/
O=C(NC(=S)NNC(=O)[C@H]1C[C@@H]1c1ccccc1)c1ccc(F)cc1	i	i	i	i	i	/	/	/
Cc1cc(Nc2ccccc2)n2nc(C)c(-c3ccccc3)c2n1	i	i	i	i	i	i	i	i
Cc1cc(C(=O)N2CCCC(Nc3ccc(C(C)C)cc3)C2)nn1C (centres undefined)	i	i	i	i	i	/	/	/
Cc1ccc(/C=C/C(=O)NCc2ccc3c(c2)OCO3)o1	i	5.59*	i	i	i	10.0%*	i	i
C#CCOc1ccc(/C=C2/C(=O)N(c3cccc(C(=O)O)c3)N=C2C)cc1OC	i	5.98*	i	i	i	5.0%*	i	i
O=C(CNC(=O)c1ccc([N+](=O)[O-])cc1)c1ccccc1	i	i	i	i	i	/	/	/
COc1ccc(/C=C/C(=O)c2sc(-c3ccccc3)nc2C)cc1	i	i	i	i	i	/	i	39.5%*
SMILES	RGS4 act	RGS4 block	MrgX1 antagonist	MrgX1 PAM	MrgX1 agonist	RGS4 inh valid	RGS4 uninduced	M3R basal Ca ctr
CC1=NN(c2cccc(C(=O)O)c2)C(=O)/C1=C\C=C\c1ccco1	i	9.83*	i	i	i	16.5%*	34.0%*	i
Cc1cc(NS(=O)(=O)c2ccc(Nc3nc(-c4ccc(C)c(C)c4)cs3)cc2)no1	i	i	i	i	i	i	33.5%*	i
O=C(NCC1OCCCN1S(=O)(=O)c1ccc(F)cc1)C(=O)NC1CCCC1 (centres undefined)	i	i	i	i	i	i	i	i
CC(C)OCCCNCC(O)c1ccccc1 (centres undefined)	i	i	i	i	i	/	/	/
O=S(=O)(Nc1ccc(N=Nc2ccc(O)c3ccccc23)cc1)c1ccccc1	i	4.7*	i	i	i	5.5%*	i	i
CC(C(=O)Nc1ccccc1Br)N1c2cccc3cccc(c23)S1(=O)=O (centres undefined)	i	i	i	i	i	/	/	/
Cc1ccc(-c2c(C(=O)N/N=C/c3ccc(OC(C)C)cc3)nnn2-c2nonc2N)cc1	i	9.01*	i	i	i	27.5%*	43.0%*	i
COc1ccccc1NC(=O)c1cnc(SCC(=O)NCC2CCCO2)n(C)c1=O (centres undefined)	i	5.38*	i	i	i	9.0%*	i	i
Cc1cccc(N=C2NC(=O)/C(=C/c3cccnc3)S2)c1C	i	i	i	i	i	/	/	/
CCOC(=O)c1c(-c2ccc(C)o2)csc1NC(=O)CSc1nnc(C)s1	i	i	i	i	i	i	i	i
CC(C)(C)c1ccc(OCC(=O)NNC(=O)CCc2ccccc2)cc1	i	i	i	i	i	/	/	/
CCn1c(/C=C/c2ccc(F)cc2)nc2ccccc2c1=O	i	i	i	i	i	/	/	/
C#CCOCCOCCOCCNc1nc(N2CCOCC2)nc(N2CCN(C(=O)CCCCCCCCCCNC(=O)[C@@H]([C@H](C)CC)n3cc(CCCCCN)nn3)CC2)n1	/	/	i	i	i	/	/	/
OCC1OC(n2cnc3c(NCCc4ccccc4)ncnc32)C(O)C1O (centres undefined)	i	6.44*	i	i	i	29.0%*	67.5%*	i
